Key:
[1] = Cytotoxicity against human MT4 cells incubated for 4 days by MTT assay; format: cell-based
How it was run: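 Uninfected MT-4 cells, 2.5 × 10^4/well, cultured with graded compound concentrations for 4 days; growth inhibition measured by MTT absorbance at 560 and 690 nm.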

[2] = Terminal half life in fed cynomolgus monkey at 1 mg/kg, iv measured up to 24 hrs; format: ADME, organism-based, Macaca fascicularis; parameters: dose 1 mg/kg, route intravenous; conditions: in vivo, read-out: beta t1/2 (converted)
How it was run: (§1)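 Intravenous 1 mg/kg, fed conditions; vehicle DMA/PEG/saline (1:4:5) for rats, 50 mM N-methylglucamine in 3% mannitol for dogs and monkeys; rat blood via jugular cannula; plasma collected up to 24 h, centrifuged 16000g 3 min, held at −20 °C; noncompartmental analysis.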

[3] = test system: Human immunodeficiency virus 1; experiment: Resistance index, ratio of IC50 for HIV1 3B containing integrase Y143R mutant to IC50 for wild type HIV1 3B; format: functional
How it was run: (§2)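 Integrase mutations introduced into pNL432 molecular clone; plasmids transfected into 293T cells, supernatants harvested after 2 days and stored at −80 °C. Mutant and wild-type viruses tested in HeLa-CD4 cells carrying HIV-1 LTR-driven β-galactosidase reporter. Fold change is mutant IC50 over wild-type IC50.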

[4] = Ratio of Plasma concentration in fed cynomolgus monkey at 5 mg/kg, po measured at 24 hrs to IC50 for wild type HIV1 3B infected in human MT4 cells in presence of 20 mg/ml HSA
[5] = Oral bioavailability in fed cynomolgus monkey at 5 mg/kg measured up to 24 hrs; format: ADME, organism-based, Macaca fascicularis; conditions: in vivo
[6] = Total clearance in fed cynomolgus monkey at 1 mg/kg, iv measured up to 24 hrs; format: ADME, organism-based, Macaca fascicularis; parameters: dose 1 mg/kg, route intravenous; conditions: in vivo; how it was run: as §1
[7] = Volume of distribution at steady state in fed beagle dog at 1 mg/kg, iv measured up to 24 hrs; format: ADME, organism-based, Canis lupus familiaris; parameters: dose 1 mg/kg, route intravenous; conditions: in vivo, read-out: Vdss; how it was run: as §1
[8] = Volume of distribution at steady state in fed rat at 1 mg/kg, iv measured up to 24 hrs; format: ADME, organism-based; parameters: dose 1 mg/kg, route intravenous; conditions: in vivo, read-out: Vdss; how it was run: as §1
[9] = Terminal half life in fed rat at 1 mg/kg, iv measured up to 24 hrs; format: ADME, organism-based; parameters: dose 1 mg/kg, route intravenous; conditions: in vivo, read-out: beta t1/2 (converted); how it was run: as §1
[10] = test system: Human immunodeficiency virus 1; experiment: Inhibition of wild type HIV1 3B infected in human MT4 cells using cells pre-incubated with compound for 1 hr measured 4 days post viral infection by MTT assay; format: functional, organism-based; conditions: Human immunodeficiency virus 1, 3B
How it was run: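 MT-4 cells (2.5 × 10^4/well, RPMI 1640 + 10% FBS) exposed to compound dilutions 1 h, then infected with HIV-1 IIIB (MOI 0.001 or TCID50 4 to 10); after 4 days viability read by MTT absorbance at 560/690 nm; mean ± sd of three independent experiments.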

[11] = Terminal half life in fed beagle dog at 1 mg/kg, iv measured up to 24 hrs; format: ADME, organism-based, Canis lupus familiaris; parameters: dose 1 mg/kg, route intravenous; conditions: in vivo, read-out: beta t1/2 (converted); how it was run: as §1
[12] = Volume of distribution at steady state in fed cynomolgus monkey at 1 mg/kg, iv measured up to 24 hrs; format: ADME, organism-based, Macaca fascicularis; parameters: dose 1 mg/kg, route intravenous; conditions: in vivo, read-out: Vdss; how it was run: as §1
[13] = Total clearance in fed beagle dog at 1 mg/kg, iv measured up to 24 hrs; format: ADME, organism-based, Canis lupus familiaris; parameters: dose 1 mg/kg, route intravenous; conditions: in vivo; how it was run: as §1
[14] = test system: Human immunodeficiency virus 1; experiment: Resistance index, ratio of IC50 for HIV1 3B containing integrase N155H mutant to IC50 for wild type HIV1 3B; format: functional; how it was run: as §2
[15] = test system: Human immunodeficiency virus 1; experiment: Inhibition of wild type HIV1 3B infected in human MT4 cells using cells pre-incubated with compound for 1 hr measured 4 days post viral infection in presence of 20 mg/ml HSA by MTT assay; format: functional, organism-based; conditions: Human immunodeficiency virus 1, 3B
[16] = Ratio of Plasma concentration in fed rat at 5 mg/kg, po measured at 24 hrs to IC50 for wild type HIV1 3B infected in human MT4 cells in presence of 20 mg/ml HSA
[17] = Inhibition of CYP450; format: ADME
[18] = test system: Human immunodeficiency virus 1; experiment: Potency shift, ratio of IC50 for wild type HIV1 3B infected in human MT4 cells in presence of 20 mg/ml HSA to IC50 for wild type HIV1 3B infected in human MT4 cells in absence of HSA; format: functional
How it was run: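 MT-4 cells (2.5 × 10^4/well) preincubated 1 h with graded compound, then infected with HIV-1 IIIB (MOI 0.001 or TCID50 4 to 10), with or without human serum albumin 20 mg/mL; after 4 days viability read by MTT absorbance at 560/690 nm. Fold-shift = IC50 with HSA over IC50 without.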

[19] = target: Human immunodeficiency virus type 1 integrase (Human immunodeficiency virus 1, UniProt Q7ZJM1); experiment: Inhibition of HIV1 integrase strand transfer activity using pre-incubation and wash with Mg2+ cofactor by ELISA based microtiter plate integration assay
How it was run: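 Preformed IN–substrate DNA complex on microtiter plate, unbound IN washed out; compound preincubated with complex 30 min at 30 °C in 30 mM MOPS pH 7.2, 10 mM DTT, 5% glycerol, 100 μg/mL BSA; Mg2+ 15 mM throughout; strand transfer started with digoxigenin-labeled target DNA, products quantified by anti-Dig ELISA; mean ± sd of three independent experiments.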

[20] = Oral bioavailability in fed rat at 5 mg/kg measured up to 24 hrs; format: ADME, organism-based; conditions: in vivo
[21] = Half life in fed rat at 5 mg/kg, po measured up to 24 hrs; format: ADME, organism-based; parameters: dose 5 mg/kg, route oral; conditions: in vivo
[22] = Oral bioavailability in fed beagle dog at 5 mg/kg measured up to 24 hrs; format: ADME, organism-based, Canis lupus familiaris; conditions: in vivo
[23] = Plasma concentration in fed rat at 5 mg/kg, po measured at 24 hrs; format: ADME, organism-based; parameters: dose 5 mg/kg, route oral
[24] = Total clearance in fed rat at 1 mg/kg, iv measured up to 24 hrs; format: ADME, organism-based; parameters: dose 1 mg/kg, route intravenous; conditions: in vivo; how it was run: as §1
[25] = Ratio of Plasma concentration in fed beagle dog at 5 mg/kg, po measured at 24 hrs to IC50 for wild type HIV1 3B infected in human MT4 cells in presence of 20 mg/ml HSA
[26] = AUC (0 to infinity) in fed rat at 5 mg/kg, po measured up to 24 hrs; format: ADME, organism-based; parameters: time infinity, dose 5 mg/kg, route oral; conditions: plasma
[27] = test system: Human immunodeficiency virus 1; experiment: Resistance index, ratio of IC50 for HIV1 3B containing integrase Q148K mutant to IC50 for wild type HIV1 3B

Chain of Human immunodeficiency virus type 1 integrase (Q7ZJM1 whole entry): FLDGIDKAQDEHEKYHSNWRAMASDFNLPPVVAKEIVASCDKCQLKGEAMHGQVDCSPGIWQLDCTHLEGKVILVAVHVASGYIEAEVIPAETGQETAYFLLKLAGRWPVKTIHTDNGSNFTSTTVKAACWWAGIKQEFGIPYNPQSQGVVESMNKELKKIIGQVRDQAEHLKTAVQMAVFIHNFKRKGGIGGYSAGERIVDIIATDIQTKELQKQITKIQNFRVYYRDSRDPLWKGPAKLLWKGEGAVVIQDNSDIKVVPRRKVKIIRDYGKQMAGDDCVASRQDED

COC(=O)c1[nH]cc(C(=O)NCc2ccc(F)cc2)c(=O)c1O
CC50 at 96 h [1]: 19000 nM | half-life [2]: 5.3 h | Ratio IC50 [3]: 1.5 | Ratio [4]: 1.6 | bioavailability [5]: 22% | clearance [6]: 2.4 mL/min/kg | Vd [7]: 0.14 L/kg | Vd [8]: 0.2 L/kg | half-life [9]: 4.7 h | IC50 [10]: 10 nM | half-life [11]: 3.8 h | Vd [12]: 0.3 L/kg | clearance [13]: 0.84 mL/min/kg | Ratio IC50 [14]: 21 | IC50 [15]: 120 nM | Ratio [16]: 3.4 | inhibition (INH) [17]: Not Active | Ratio IC50 [18]: 12 | IC50 [19]: 18 nM | bioavailability [20]: 53% | half-life [21]: 4.2 h | bioavailability [22]: 46% | concentration at 24 h [23]: 130 ng/mL | clearance [24]: 1.2 mL/min/kg | Ratio [25]: 6 | AUC(0-inf) [26]: 41200 ng·h/mL | Ratio IC50 [27]: 200

CN(C)C(=O)c1[nH]cc(C(=O)NCc2ccc(F)cc2)c(=O)c1O
CC50 at 96 h [1]: 5100 nM | IC50 [10]: 1600 nM | IC50 [19]: 540 nM

CNC(=O)c1[nH]cc(C(=O)NCc2ccc(F)cc2)c(=O)c1O
CC50 at 96 h [1]: 8500 nM | IC50 [10]: 120 nM | IC50 [19]: 1300 nM

NC(=O)c1[nH]cc(C(=O)NCc2ccc(F)cc2)c(=O)c1O
CC50 at 96 h [1]: 40000 nM | IC50 [10]: 5500 nM | IC50 [19]: 380 nM

O=C(NCCO)c1[nH]cc(C(=O)NCc2ccc(F)cc2)c(=O)c1O
CC50 at 96 h [1]: > 200000 nM | IC50 [10]: 5500 nM | IC50 [19]: 300 nM

O=C(O)c1[nH]cc(C(=O)NCc2ccc(F)cc2)c(=O)c1O
CC50 at 96 h [1]: > 200000 nM | IC50 [10]: 1400 nM | IC50 [19]: 10 nM

Cc1nnc(C(=O)NC(C)(C)c2nc(C(=O)NCc3ccc(F)cc3)c(O)c(=O)n2C)o1 [RALTEGRAVIR]
IC50 [10]: 6.2 nM | IC50 [15]: 29 nM

COCCNC(=O)c1[nH]cc(C(=O)NCc2ccc(F)cc2)c(=O)c1O
CC50 at 96 h [1]: 16000 nM | IC50 [10]: 110 nM | IC50 [19]: 130 nM

COc1cc2c(cc1Cc1cccc(Cl)c1F)c(=O)c(C(=O)O)cn2[C@H](CO)C(C)C [ELVITEGRAVIR]
IC50 [10]: 1.3 nM | IC50 [15]: 29 nM

Source: ChEMBL document CHEMBL2169855, “Carbamoyl pyridone HIV-1 integrase inhibitors. 1. Molecular design and establishment of an advanced two-metal binding pharmacophore” (J Med Chem, 2012)
